Assay results taken from ChEMBL document CHEMBL2429796, “Discovery and synthesis of novel benzofurazan derivatives as inhibitors of influenza A virus” (Bioorg Med Chem Lett, 2013).
Activity calls are given as the source filed them. The calls are words filed in the database; no cut-off is given here.

Assays:
HEK-293T = test: Inhibition of influenza A virus HA-tagged polymerase acidic protien transfected in HEK293T cells after 24 hrs by ELISA; format: cell-based
Influenza A virus = test: Antiviral activity against Influenza A virus A/WSN/33(H1N1) infected in MDCK cells after 48 hrs by plaque reduction assay; format: functional, organism-based, A/WSN/1933(H1N1)
Method in brief: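 Plaque-reduction assay in MDCK cells infected with influenza A/WSN/33 (H1N1). IC50 was determined only for compounds positive in an ELISA prescreen for binding to the polymerase PA subunit.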

MDCK = test: Cytotoxicity against MDCK cells; format: cell-based, Canis lupus familiaris; conditions: dog
[1] = Influenza A virus, A/WSN/1933(H1N1), MDCK, 48 h, read-out: IC50

SMILES	inhibition (HEK-293T)	IC50 (Influenza A virus; mdck)	IC50 (Influenza A virus; [1]) [µM]	Cytotoxic concentration (MDCK) [µM]	Activity (MDCK) [µM]
N#Cc1ccc(Oc2ccc([N+](=O)[O-])c3nonc23)cc1	Active	Not Active			
O=[N+]([O-])c1ccc(Sc2ccc(Br)cc2)c2nonc12	Active		10	40	
O=[N+]([O-])c1ccc(Sc2ccc(F)cc2)c2nonc12	Active		5	40	
COc1ccc(CSc2ccc(NCc3ccccc3)c3nonc23)cc1	Active	Not Active			
O=[N+]([O-])c1ccc(Sc2ccc(Cl)cc2)c2nonc12	Active		10	40	
O=[N+]([O-])c1ccc(SCc2ccccc2)c2nonc12	Active	Not Active			20
O=[N+]([O-])c1ccc(Nc2ccccc2O)c2nonc12	Active	Not Active			
O=[N+]([O-])c1ccc(Oc2cccc(Br)c2)c2nonc12	Active		20	> 40	
Nc1cccc(Sc2ccc([N+](=O)[O-])c3nonc23)c1	Active		10	40	
O=[N+]([O-])c1ccc(Nc2ccc(O)cc2)c2nonc12	Active	Not Active			
O=[N+]([O-])c1ccc(SCc2ccc(Cl)cc2)c2nonc12	Active	Not Active			
O=[N+]([O-])c1ccc(Sc2ccccc2)c2nonc12	Active	Not Active			20
O=[N+]([O-])c1ccc(SCc2ccc(Br)cc2)c2nonc12	Active		≥ 5	> 10	
COc1cccc(Oc2ccc([N+](=O)[O-])c3nonc23)c1	Active	Not Active			
O=[N+]([O-])c1ccc(Oc2ccc(CCO)cc2)c2nonc12	Active		10	20	
CNc1ccc(SCc2ccc(OC)cc2)c2nonc12	Active	Not Active			
O=[N+]([O-])c1ccc(Sc2ccccc2Br)c2nonc12	Active		> 10	40	
O=[N+]([O-])c1ccc(Nc2ccccc2S)c2nonc12	Active		20	> 80	
COc1ccc(CSc2ccc(Cl)c3nonc23)cc1	Active	Not Active			
O=Cc1ccc(Oc2ccc([N+](=O)[O-])c3nonc23)cc1	Active		20	> 40	
COc1ccc(Oc2ccc([N+](=O)[O-])c3nonc23)cc1	Active		30	60	
O=[N+]([O-])c1cccc(CSc2ccc([N+](=O)[O-])c3nonc23)c1	Active		1	20	
O=[N+]([O-])c1ccc(Sc2ccc([N+](=O)[O-])c3nonc23)cc1	Active		10	40	
COc1ccc(Sc2ccc([N+](=O)[O-])c3nonc23)cc1	Active	Not Active		40	
O=[N+]([O-])c1ccc(SCc2ccc(F)cc2)c2nonc12	Active	Not Active		20	
O=[N+]([O-])c1ccc(OCc2ccccc2)c2nonc12	Active	Not Active			
